Assays:
[1] = selectivity ratio (Alpha-1[3H]-prazosin/Alpha2[3H]-clonidine)
[2] = biological target: T1, Adrenergic receptor alpha-2 (Rattus norvegicus, UniProt P22086+P19328+P22909); assay: Ability to displace [3H]clonidine from alpha-2 adrenergic receptor in rat brain homogenates in vitro; assay type: tissue-based
T1 sequence (P22086 whole entry): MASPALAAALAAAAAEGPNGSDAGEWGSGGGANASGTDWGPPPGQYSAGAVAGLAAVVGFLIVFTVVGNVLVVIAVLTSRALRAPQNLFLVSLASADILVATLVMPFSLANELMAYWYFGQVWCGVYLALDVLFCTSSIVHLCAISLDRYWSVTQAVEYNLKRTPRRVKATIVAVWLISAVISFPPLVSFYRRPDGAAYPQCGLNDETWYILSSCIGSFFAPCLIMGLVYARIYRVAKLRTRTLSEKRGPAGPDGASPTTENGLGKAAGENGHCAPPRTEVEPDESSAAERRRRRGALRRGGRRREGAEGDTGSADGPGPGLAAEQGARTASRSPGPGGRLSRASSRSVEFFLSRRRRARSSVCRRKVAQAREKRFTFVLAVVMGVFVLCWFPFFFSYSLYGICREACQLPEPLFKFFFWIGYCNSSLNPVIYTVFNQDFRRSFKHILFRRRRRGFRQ
T1 sequence (P19328 whole entry): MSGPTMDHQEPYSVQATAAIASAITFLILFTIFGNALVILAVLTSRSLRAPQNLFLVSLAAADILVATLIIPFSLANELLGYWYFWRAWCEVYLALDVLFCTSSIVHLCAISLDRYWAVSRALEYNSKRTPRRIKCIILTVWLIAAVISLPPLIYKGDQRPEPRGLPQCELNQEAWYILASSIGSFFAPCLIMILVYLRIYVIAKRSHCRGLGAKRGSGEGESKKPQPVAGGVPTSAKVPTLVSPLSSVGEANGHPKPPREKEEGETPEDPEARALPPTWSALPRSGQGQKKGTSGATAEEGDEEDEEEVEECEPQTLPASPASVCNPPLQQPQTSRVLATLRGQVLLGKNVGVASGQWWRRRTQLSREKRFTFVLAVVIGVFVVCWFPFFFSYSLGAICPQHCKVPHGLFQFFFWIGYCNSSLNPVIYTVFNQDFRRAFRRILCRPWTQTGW
T1 sequence (P22909 whole entry): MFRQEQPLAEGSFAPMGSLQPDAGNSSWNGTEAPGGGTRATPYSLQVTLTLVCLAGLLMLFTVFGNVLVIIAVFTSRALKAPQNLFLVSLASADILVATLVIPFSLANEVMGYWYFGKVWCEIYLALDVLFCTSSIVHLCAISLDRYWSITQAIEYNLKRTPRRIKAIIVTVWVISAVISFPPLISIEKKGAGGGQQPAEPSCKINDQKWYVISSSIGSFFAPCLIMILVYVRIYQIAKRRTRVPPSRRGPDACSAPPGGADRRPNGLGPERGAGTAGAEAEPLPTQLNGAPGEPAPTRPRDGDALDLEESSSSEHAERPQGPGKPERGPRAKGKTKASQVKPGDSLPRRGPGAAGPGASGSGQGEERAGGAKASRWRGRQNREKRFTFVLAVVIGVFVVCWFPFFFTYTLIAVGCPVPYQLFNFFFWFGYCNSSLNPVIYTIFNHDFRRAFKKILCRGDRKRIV
Summary of the method: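 Rat cerebral cortex homogenized in 50 mM Tris pH 7.7, washed twice by centrifugation at 48000g, resuspended in 50 volumes. Membranes incubated with 0.4 nM [3H]clonidine plus varied test concentrations, 30 min at 25 °C. Nonspecific binding defined with 1 μM unlabeled clonidine. GF/B filtration, scintillation counting. Run in triplicate; logit plot IC50 converted to apparent Ki (Cheng–Prusoff).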

[3] = biological target: T1, Adrenergic receptor alpha-2; assay: In vitro antagonistic activity against alpha-2 adrenergic receptor in isolated electrically stimulated rat vas deferens (clonidine-induced decrease in twitch height); assay type: functional, tissue-based
[4] = selectivity ratio (Alpha-1[Methoxiamine]/Alpha2[clonidine]
Summary of the method: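 Ratio derived from Schild pA2 values in rat vas deferens: α1 antagonism against methoxamine contractions (24 °C Krebs, three antagonist concentrations) versus α2 antagonism against clonidine inhibition of field-stimulated twitch (33–34 °C, 80 V, 1 ms, 0.15 Hz).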

Rattus norvegicus = assay: Minimum effective dose required for inhibition of serotonin uptake was determined by PCA method in rat by peroral administration; assay type: functional; details: po, read-out: MED
Summary of the method: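 Fasted male Sprague–Dawley rats (160–200 g) given test compound orally in water (10 mL/kg) 15 min before p-chloroamphetamine 3 mg/kg ip. Forebrain taken 3 h later, extracted in acidified butanol then heptane/0.1 N HCl. Serotonin in aqueous phase measured fluorometrically after o-phthalaldehyde condensation (excitation 360 nm). Minimum effective dose reported.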

SMILES | Selectivity ratio [1] | Ki [2] | pA2 [3] | Selectivity ratio [4] | minimal effective dose (Rattus norvegicus) | Ratio [1] | Ratio [4]
CC1=C(CC2=NCCN2)CCc2ccccc21.Cl | 12.3 | 12 nM | 7.19 | 1.3 | 30 mg/kg |  | 
C1=C(CC2=NCCN2)CCc2ccccc21.Cl [NAPAMEZOLE HYDROCHLORIDE] |  | 23 nM | 7.76 |  | 30 mg/kg | 3.4 | 7.8
